Assay results as given in publication PMC8669655 (ACS Infectious Diseases, 2021).
≈ marks a conversion by molar mass, not a printed value. Entries after “also recorded” stand apart in the source; their conditions may differ. One block for each compound: values may come before it.

Legend:
K. pneumoniae ATCC13883 = experiment: Checkerboard assay with rifampicin; type: cell-based, Klebsiella pneumoniae; conditions: listed as pentamidine (1)
Procedure, shortened: (§1)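 Broth microdilution checkerboard in LB: serial dilutions of test compound and rifampicin combined, in triplicate. Inoculum from a single blood-agar colony, grown in LB at 37 °C to OD600 0.5, diluted to 2.0 × 10^6 CFU/mL stock, 50 μL added per 100 μL well. Sealed plates incubated 20 h, 37 °C, 600 rpm shaking. OD600 read after resuspension. FICI from MICs alone and in combination; ≤0.5 taken as synergy.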

E. coli ATCC25922 = experiment: Checkerboard assay with rifampicin; type: cell-based, Escherichia coli; conditions: E. coli ATCC25922 (wild-type)
Procedure, shortened: as §1

[1] = system: E. coli EQASmcr-2 (EQAS 2016 KP37); experiment: Checkerboard assay with rifampicin; type: cell-based, Escherichia coli; conditions: E. coli EQASmcr-2 (polymyxin-resistant)
Procedure, shortened: as §1

E. coli W3110 = experiment: Checkerboard assay with rifampicin; type: cell-based, Escherichia coli; conditions: E. coli W3110 (wild-type)
Procedure, shortened: as §1

E. coli 552060.1 = experiment: Checkerboard assay with rifampicin; type: cell-based, Escherichia coli; conditions: E. coli 552060.1 (wild-type clinical isolate)
Procedure, shortened: as §1

[2] = system: E. coli EQASmcr-1 (EQAS 2016 412016126); experiment: Checkerboard assay with rifampicin; type: cell-based, Escherichia coli; conditions: E. coli EQASmcr-1 (polymyxin-resistant)
Procedure, shortened: as §1

[3] = system: E. coli EQASmcr-3 (EQAS 2017 2013-SQ352); experiment: Checkerboard assay with rifampicin; type: cell-based, Escherichia coli; conditions: E. coli EQASmcr-3 (polymyxin-resistant), listed as pentamidine (1)
Procedure, shortened: as §1

P. aeruginosa ATCC27853 = experiment: Checkerboard assay with rifampicin; type: cell-based, Pseudomonas aeruginosa; conditions: listed as pentamidine (1)
Procedure, shortened: as §1

A. baumannii ATCC17978 = experiment: Checkerboard assay with rifampicin; type: cell-based, Acinetobacter baumannii; conditions: listed as pentamidine (1)
Procedure, shortened: as §1

E. coli BW25113 [4] = experiment: MIC assay; type: cell-based; conditions: Escherichia coli
Procedure, shortened: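 Broth microdilution per CLSI in LB. Test compound serially diluted twofold from a 2× stock. Inoculum from a single blood-agar colony, grown in LB at 37 °C to OD600 0.5, diluted to 2.0 × 10^6 CFU/mL stock, then added 1:1. Plates sealed with breathable seal, incubated 20 h at 37 °C, 600 rpm. MIC read visually after brief centrifugation. Six growth and six sterility controls.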

E. coli BW25113 [5] = experiment: OM permeabilization assay using NPN; type: cell-based, Escherichia coli; conditions: 60 min, relative to 100 μg/mL colistin
Procedure, shortened: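 Log-phase cells (overnight LB culture diluted 50×, grown to OD600 0.5) pelleted and resuspended to OD600 1.0 in 5 mM HEPES with 20 mM glucose. Test compound serially diluted in triplicate. NPN stock (0.5 mM in acetone) diluted 12.5× in buffer and added. Fluorescence read after 60 min, ex 355 nm / em 420 nm. Uptake % = (F − buffer blank)/(colistin 100 μg/mL − blank) × 100. Compound + NPN no-cell controls included.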

rat L6 muscle cell line = conditions: cited from earlier work

- MIC (E. coli BW25113 [4]; BW25113, compound alone): ≥ 200 µg/mL
SMILES: N=C(N)c1ccc(OCCCCCOc2ccc(C(=N)N)cc2)cc1 [compound 1, 4,4′-(Pentane-1,5-diylbis(oxy))dibenzimidamide, reference compound]
- FICI (K. pneumoniae ATCC13883): ≤0.125
- FICI (E. coli ATCC25922): 0.313
- FICI [1]: 0.375
- FICI (E. coli W3110; listed as pentamidine (1)): ≤0.188
- FICI (E. coli 552060.1): 0.375
- FICI ([2]; listed as pentamidine (1)): ≤0.250
- FICI [3]: ≤0.188
- FICI (P. aeruginosa ATCC27853): ≤0.500
- FICI (A. baumannii ATCC17978): ≤0.125

- MIC (E. coli BW25113 [4]; BW25113, compound alone): ≥ 200 µg/mL
SMILES: N=C(N)c1ccc(OCCCOc2ccc(C(=N)N)cc2)cc1 [compound 9, 4,4′-(Propane-1,3-diylbis(oxy))dibenzimidamide]

- MIC (E. coli BW25113 [4]; BW25113, compound alone): 200 µg/mL (≈ 543 µM)
SMILES: N=C(N)c1ccc(OCCCCCCCOc2ccc(C(=N)N)cc2)cc1 [compound 10, 4,4′-(Heptane-1,7-diylbis(oxy))dibenzimidamide]

- MIC (E. coli BW25113 [4]; BW25113, compound alone): > 200 µg/mL
SMILES: N=C(N)c1ccc(OCCSCCOc2ccc(C(=N)N)cc2)cc1 [compound 15, 4,4′-((Thiobis(ethane-2,1-diyl))bis(oxy))dibenzimidamide]

- MIC (E. coli BW25113 [4]; BW25113, compound alone): > 200 µg/mL
SMILES: N=C(N)c1ccc(OCCS(=O)(=O)CCOc2ccc(C(=N)N)cc2)cc1 [compound 16, 4,4′-((Sulfonylbis(ethane-2,1-diyl))bis(oxy))dibenzimidamide]

- MIC (E. coli BW25113 [4]; BW25113, 20 h, compound alone): > 200 µg/mL
SMILES: N=C(N)c1ccc(OCc2ccccc2COc2ccc(C(=N)N)cc2)cc1 [compound 21, 4,4′-((1,2-Phenylenebis(methylene))bis(oxy))dibenzimidamide]
- NPN uptake (OM disruption), in words (E. coli BW25113 [5]): dose-dependent increase in the fluorescent signal

- MIC (E. coli BW25113 [4]; BW25113, 20 h, compound alone): > 200 µg/mL
SMILES: N=C(N)c1ccc(OCc2cccc(COc3ccc(C(=N)N)cc3)c2)cc1 [compound 22, 4,4′-((1,3-Phenylenebis(methylene))bis(oxy))dibenzimidamide]
- NPN uptake (OM disruption), in words (E. coli BW25113 [5]): dose-dependent increase in the fluorescent signal; also recorded: stronger effect than PMBN
- FICI (E. coli ATCC25922): 0.094
- FICI [1]: 0.313
- FICI (E. coli W3110): 0.313
- FICI (E. coli 552060.1): 0.250
- FICI [2]: 0.188

SMILES: N=C(N)c1cccc(OCc2ccc(COc3cccc(C(=N)N)c3)cc2)c1 [compound 23b, 3,3′-[1,4-Phenylenebis(methyleneoxy)]dibenzenecarboximidamide]
- FICI (E. coli ATCC25922): 0.156

SMILES: N=C(N)c1ccc(OCc2ccc3ccc(COc4ccc(C(=N)N)cc4)cc3c2)cc1 [compound 24, 4,4′-((Naphthalene-2,7-diylbis(methylene))bis(oxy))dibenzimidamide]
- toxicity against a rat L6 muscle cell line (rat L6 muscle cell line): significant toxicity
